Drawing on ChEMBL document CHEMBL1154352, “Toll-like receptor 7 selective synthetic oligoribonucleotide agonists: synthesis and structure-activity relationship studies” (J Med Chem, 2009), this text covers Activity and fold change (FC) for 3 compounds.

In assay [1] the test system is Splenocyte. In words: Immunomodulatory activity in C57BL/6 mouse splenocytes bearing TLR7 receptor assessed as IL6 release at 100 ug/ml after 24 hrs by ELISA. The format is functional, cell-based. In a few lines:
(§1)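 C57BL/6 splenocytes in RPMI 1640 with 10% FBS, penicillin/streptomycin, 2 mM L-glutamine, plated at 5 × 10^6 cells/mL; compounds in PBS added, 37 °C for 24 h. Supernatant IL-12 and IL-6 by ELISA; representative of three independent experiments.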
For orientation: In an ELISA, binding on a coated surface is turned into a signal by an enzyme label.

The target in assay [2] is T1, Toll-like receptor 9 (Mus musculus) (UniProt Q9EQU3).
T1 sequence (whole entry): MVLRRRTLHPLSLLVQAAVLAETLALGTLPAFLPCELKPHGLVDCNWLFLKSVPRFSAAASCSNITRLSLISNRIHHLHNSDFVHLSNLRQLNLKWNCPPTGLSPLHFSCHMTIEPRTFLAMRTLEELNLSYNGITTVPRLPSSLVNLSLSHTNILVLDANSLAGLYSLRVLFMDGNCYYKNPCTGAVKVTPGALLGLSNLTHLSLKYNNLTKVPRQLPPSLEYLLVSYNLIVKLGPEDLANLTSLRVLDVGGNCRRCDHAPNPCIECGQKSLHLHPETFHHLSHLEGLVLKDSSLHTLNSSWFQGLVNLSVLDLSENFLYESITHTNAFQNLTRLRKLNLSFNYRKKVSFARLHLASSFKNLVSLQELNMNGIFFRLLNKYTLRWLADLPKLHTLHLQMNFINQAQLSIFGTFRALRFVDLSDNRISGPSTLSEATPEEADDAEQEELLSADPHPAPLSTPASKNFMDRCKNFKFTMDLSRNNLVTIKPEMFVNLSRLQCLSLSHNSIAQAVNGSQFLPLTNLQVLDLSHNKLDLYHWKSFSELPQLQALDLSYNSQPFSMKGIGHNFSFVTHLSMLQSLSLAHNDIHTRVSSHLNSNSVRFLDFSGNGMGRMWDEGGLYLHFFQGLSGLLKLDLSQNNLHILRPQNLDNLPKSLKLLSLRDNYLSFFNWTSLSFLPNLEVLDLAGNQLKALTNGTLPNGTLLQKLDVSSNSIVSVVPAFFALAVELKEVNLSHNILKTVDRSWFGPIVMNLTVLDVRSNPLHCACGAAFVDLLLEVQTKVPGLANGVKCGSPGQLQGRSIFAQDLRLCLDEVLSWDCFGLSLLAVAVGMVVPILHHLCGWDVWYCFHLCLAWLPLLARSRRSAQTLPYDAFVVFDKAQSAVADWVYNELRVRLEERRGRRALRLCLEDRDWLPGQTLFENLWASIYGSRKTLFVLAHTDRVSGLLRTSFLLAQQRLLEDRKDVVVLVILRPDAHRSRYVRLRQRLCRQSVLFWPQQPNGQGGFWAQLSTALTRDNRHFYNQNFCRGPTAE
Put plainly: Activation of mouse TLR9 expressed in HEK293 assessed as induction of NF-kappaB activity reporter gene assay. Type of assay: cell-based. A general note: A reporter such as luciferase makes a cellular process visible.

Assay [3] addresses T2, Toll-like receptor 7 (Homo sapiens) (UniProt Q9NYK1).
T2 sequence (whole entry): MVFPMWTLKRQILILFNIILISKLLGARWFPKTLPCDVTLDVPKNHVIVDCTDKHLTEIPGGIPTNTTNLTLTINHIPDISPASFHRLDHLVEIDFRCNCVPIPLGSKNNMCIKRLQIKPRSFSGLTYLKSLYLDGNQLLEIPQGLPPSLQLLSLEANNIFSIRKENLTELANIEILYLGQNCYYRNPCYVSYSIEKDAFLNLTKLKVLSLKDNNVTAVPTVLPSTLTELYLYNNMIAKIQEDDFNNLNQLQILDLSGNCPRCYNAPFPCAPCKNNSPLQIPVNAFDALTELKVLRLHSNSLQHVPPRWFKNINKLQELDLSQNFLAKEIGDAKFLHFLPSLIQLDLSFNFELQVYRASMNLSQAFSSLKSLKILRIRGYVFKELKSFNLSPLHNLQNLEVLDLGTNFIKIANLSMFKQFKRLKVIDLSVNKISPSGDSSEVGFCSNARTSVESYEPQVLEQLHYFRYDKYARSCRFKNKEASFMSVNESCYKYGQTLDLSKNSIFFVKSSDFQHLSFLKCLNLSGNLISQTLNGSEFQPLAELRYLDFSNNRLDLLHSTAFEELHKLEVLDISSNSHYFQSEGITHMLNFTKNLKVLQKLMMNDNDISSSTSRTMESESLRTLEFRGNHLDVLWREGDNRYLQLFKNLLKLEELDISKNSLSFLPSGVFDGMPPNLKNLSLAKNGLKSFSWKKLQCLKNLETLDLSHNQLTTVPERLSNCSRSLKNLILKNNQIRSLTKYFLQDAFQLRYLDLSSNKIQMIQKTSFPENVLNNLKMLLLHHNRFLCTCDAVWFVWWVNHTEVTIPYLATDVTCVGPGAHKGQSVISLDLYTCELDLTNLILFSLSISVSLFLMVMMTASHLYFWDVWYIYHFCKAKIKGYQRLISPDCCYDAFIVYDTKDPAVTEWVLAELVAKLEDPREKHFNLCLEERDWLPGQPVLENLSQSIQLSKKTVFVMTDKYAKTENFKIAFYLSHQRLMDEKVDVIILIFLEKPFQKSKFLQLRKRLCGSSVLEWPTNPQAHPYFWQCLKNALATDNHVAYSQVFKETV
In words: Activation of human TLR7 expressed in HEK293XL assessed as fold induction of NF-kappaB activity at 50 ug/ml after 18 hrs by reporter gene assay relative to control. In short, it runs like this: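 HEK293 cells stably expressing human TLR7 or TLR8, transiently transfected with SEAP reporter plasmid; medium replaced, SIMRA compounds added, 18 h incubation. Supernatant SEAP measured by QuantiBlue; expressed as fold increase in NF-κB activity over PBS control. Tabulated data at 50 μg/mL, representative of three independent experiments.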

The subject of assay [4] is Splenocyte. In words: Immunomodulatory activity in C57BL/6 mouse splenocytes bearing TLR7 receptor assessed as IL12 release at 100 ug/ml after 24 hrs by ELISA. The format is functional, cell-based. In short, it runs like this: as §1

Calls of active or inactive are those of the source. The calls are words filed in the database; no cut-off is given here.

As to `Nc1ccn([C@@H]2O[C@H](COP(=O)(S)O[C@H]3[C@@H](O)[C@H](n4cnc5c(N)ncnc54)O[C@@H]3CO)[C@@H](OP(=O)(S)OC[C@H]3O[C@@H](n4ccc(=O)[nH]c4=O)[C@H](O)[C@@H]3OP(=O)(S)OC[C@H]3O[C@@H](n4ccc(=O)[nH]c4=O)[C@H](O)[C@@H]3OP(=O)(S)OC[C@H]3O[C@@H](n4ccc5c(=O)[nH]c(N)nc54)[C@H](O)[C@@H]3OP(=O)(S)OC[C@H]3O[C@@H](n4cnc5c(N)ncnc54)[C@H](O)[C@@H]3OP(=O)(S)OC[C@H]3O[C@@H](n4ccc(N)nc4=O)[C@H](O)[C@@H]3OP(=O)(S)OC[C@H]3O[C@@H](n4ccc(=O)[nH]c4=O)[C@H](O)[C@@H]3OP(=O)(S)OC[C@H]3O[C@@H](n4ccc(=O)[nH]c4=O)[C@H](O)[C@@H]3OP(=O)(S)OC[C@H]3O[C@@H](n4ccc5c(=O)[nH]c(N)nc54)[C@H](O)[C@@H]3OP(=O)(S)OC[C@H]3O[C@@H](n4cnc5c(N)ncnc54)[C@H](O)[C@@H]3OP(=O)(S)OCC(O)COP(=O)(S)O[C@H]3[C@@H](O)[C@H](n4cnc5c(N)ncnc54)O[C@@H]3COP(=O)(S)O[C@H]3[C@@H](O)[C@H](n4ccc5c(=O)[nH]c(N)nc54)O[C@@H]3COP(=O)(S)O[C@H]3[C@@H](O)[C@H](n4ccc(=O)[nH]c4=O)O[C@@H]3COP(=O)(S)O[C@H]3[C@@H](O)[C@H](n4ccc(=O)[nH]c4=O)O[C@@H]3COP(=O)(S)O[C@H]3[C@@H](O)[C@H](n4ccc(N)nc4=O)O[C@@H]3COP(=O)(S)O[C@H]3[C@@H](O)[C@H](n4cnc5c(N)ncnc54)O[C@@H]3COP(=O)(S)O[C@H]3[C@@H](O)[C@H](n4ccc5c(=O)[nH]c(N)nc54)O[C@@H]3COP(=O)(S)O[C@H]3[C@@H](O)[C@H](n4ccc(=O)[nH]c4=O)O[C@@H]3COP(=O)(S)O[C@H]3[C@@H](O)[C@H](n4ccc(=O)[nH]c4=O)O[C@@H]3COP(=O)(S)O[C@H]3[C@@H](O)[C@H](n4ccc(N)nc4=O)O[C@@H]3COP(=O)(S)O[C@H]3[C@@H](O)[C@H](n4cnc5c(N)ncnc54)O[C@@H]3CO)[C@H]2O)c(=O)n1` (some centres not stated), the result in assay [1] and in assay [4] was Active. Moreover, the result in assay [2] was inactive. Also, in assay [3], the fold change (FC) was found to be 9.1.
Take `Nc1ccn([C@@H]2O[C@H](COP(=O)(S)O[C@H]3[C@@H](O)[C@H](n4cnc5c(N)ncnc54)O[C@@H]3CO)[C@@H](OP(=O)(S)OC[C@H]3O[C@@H](n4ccc(=O)[nH]c4=O)[C@H](O)[C@@H]3OP(=O)(S)OC[C@H]3O[C@@H](n4ccc(=O)[nH]c4=O)[C@H](O)[C@@H]3OP(=O)(S)OC[C@H]3O[C@@H](n4ccc5c(=O)[nH]c(N)nc54)[C@H](O)[C@@H]3OP(=O)(S)OC[C@H]3O[C@@H](n4cnc5c(N)ncnc54)[C@H](O)[C@@H]3OP(=O)(S)OC[C@H]3O[C@@H](n4cnc5c(N)ncnc54)[C@H](O)[C@@H]3OP(=O)(S)OC[C@H]3O[C@@H](n4ccc(N)nc4=O)[C@H](O)[C@@H]3OP(=O)(S)OC[C@H]3O[C@@H](n4ccc(=O)[nH]c4=O)[C@H](O)[C@@H]3OP(=O)(S)OC[C@H]3O[C@@H](n4ccc(=O)[nH]c4=O)[C@H](O)[C@@H]3OP(=O)(S)OC[C@H]3O[C@@H](n4ccc5c(=O)[nH]c(N)nc54)[C@H](O)[C@@H]3OP(=O)(S)OCC(O)COP(=O)(S)O[C@H]3[C@@H](O)[C@H](n4ccc5c(=O)[nH]c(N)nc54)O[C@@H]3COP(=O)(S)O[C@H]3[C@@H](O)[C@H](n4ccc(=O)[nH]c4=O)O[C@@H]3COP(=O)(S)O[C@H]3[C@@H](O)[C@H](n4ccc(=O)[nH]c4=O)O[C@@H]3COP(=O)(S)O[C@H]3[C@@H](O)[C@H](n4ccc(N)nc4=O)O[C@@H]3COP(=O)(S)O[C@H]3[C@@H](O)[C@H](n4cnc5c(N)ncnc54)O[C@@H]3COP(=O)(S)O[C@H]3[C@@H](O)[C@H](n4cnc5c(N)ncnc54)O[C@@H]3COP(=O)(S)O[C@H]3[C@@H](O)[C@H](n4ccc5c(=O)[nH]c(N)nc54)O[C@@H]3COP(=O)(S)O[C@H]3[C@@H](O)[C@H](n4ccc(=O)[nH]c4=O)O[C@@H]3COP(=O)(S)O[C@H]3[C@@H](O)[C@H](n4ccc(=O)[nH]c4=O)O[C@@H]3COP(=O)(S)O[C@H]3[C@@H](O)[C@H](n4ccc(N)nc4=O)O[C@@H]3COP(=O)(S)O[C@H]3[C@@H](O)[C@H](n4cnc5c(N)ncnc54)O[C@@H]3CO)[C@H]2O)c(=O)n1` (some centres not stated): the result in assay [1] and in assay [4] was Active. In addition, the result in assay [2] was inactive. Also, in assay [3], the fold change (FC) amounted to 14.7.
For `Nc1ccn([C@@H]2O[C@H](COP(=O)(S)O[C@H]3[C@@H](O)[C@H](n4ccc(N)nc4=O)O[C@@H]3COP(=O)(S)O[C@H]3[C@@H](O)[C@H](n4cnc5c(N)ncnc54)O[C@@H]3COP(=O)(S)O[C@H]3[C@@H](O)[C@H](n4ccc5c(=O)[nH]c(N)nc54)O[C@@H]3COP(=O)(S)O[C@H]3[C@@H](O)[C@H](n4ccc(=O)[nH]c4=O)O[C@@H]3COP(=O)(S)O[C@H]3[C@@H](O)[C@H](n4ccc(=O)[nH]c4=O)O[C@@H]3COP(=O)(S)O[C@H]3[C@@H](O)[C@H](n4ccc(N)nc4=O)O[C@@H]3COP(=O)(S)O[C@H]3[C@@H](O)[C@H](n4cnc5c(N)ncnc54)O[C@@H]3CO)[C@@H](OP(=O)(S)OC[C@H]3O[C@@H](n4ccc(=O)[nH]c4=O)[C@H](O)[C@@H]3OP(=O)(S)OC[C@H]3O[C@@H](n4ccc(=O)[nH]c4=O)[C@H](O)[C@@H]3OP(=O)(S)OC[C@H]3O[C@@H](n4ccc(=O)[nH]c4=O)[C@H](O)[C@@H]3OP(=O)(S)OCC(O)COP(=O)(S)O[C@H]3[C@@H](O)[C@H](n4ccc(=O)[nH]c4=O)O[C@@H]3COP(=O)(S)O[C@H]3[C@@H](O)[C@H](n4ccc(=O)[nH]c4=O)O[C@@H]3COP(=O)(S)O[C@H]3[C@@H](O)[C@H](n4ccc(=O)[nH]c4=O)O[C@@H]3COP(=O)(S)O[C@H]3[C@@H](O)[C@H](n4ccc(N)nc4=O)O[C@@H]3COP(=O)(S)O[C@H]3[C@@H](O)[C@H](n4ccc(N)nc4=O)O[C@@H]3COP(=O)(S)O[C@H]3[C@@H](O)[C@H](n4cnc5c(N)ncnc54)O[C@@H]3COP(=O)(S)O[C@H]3[C@@H](O)[C@H](n4ccc5c(=O)[nH]c(N)nc54)O[C@@H]3COP(=O)(S)O[C@H]3[C@@H](O)[C@H](n4ccc(=O)[nH]c4=O)O[C@@H]3COP(=O)(S)O[C@H]3[C@@H](O)[C@H](n4ccc(=O)[nH]c4=O)O[C@@H]3COP(=O)(S)O[C@H]3[C@@H](O)[C@H](n4ccc(N)nc4=O)O[C@@H]3COP(=O)(S)O[C@H]3[C@@H](O)[C@H](n4cnc5c(N)ncnc54)O[C@@H]3CO)[C@H]2O)c(=O)n1` (some centres not stated), the result in assay [1] and in assay [4] was Active. The outcome in assay [2] was inactive. In assay [3], the fold change (FC) was determined as 23.3.
